Laboratory results published in ChEMBL document CHEMBL1212730, “Augmented photoswitching modulates immune signaling” (Nat Chem Biol, 2009).
Active and inactive are the calls of the source. No cut-off for these calls is given here.

How the values were obtained:
[1] = molecular target: T1, Peptidyl-prolyl cis-trans isomerase A (Homo sapiens, UniProt P62937); assay: Inhibition of PPIase activity of cyclophilin 18 by protease coupled assay
Target sequence in this assay (P62937 whole entry): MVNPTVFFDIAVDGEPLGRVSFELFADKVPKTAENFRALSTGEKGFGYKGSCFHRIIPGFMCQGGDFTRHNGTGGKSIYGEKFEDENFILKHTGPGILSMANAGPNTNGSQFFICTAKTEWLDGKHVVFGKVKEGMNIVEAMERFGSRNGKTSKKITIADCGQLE

[2] = molecular target: T1, Peptidyl-prolyl cis-trans isomerase A; assay: Binding affinity to cyclophilin 18 by protease coupled assay
Target sequence in this assay (P62937 whole entry): as above

[3] = molecular target: T1, Peptidyl-prolyl cis-trans isomerase A; assay: Binding affinity to streptavidin-coupled biotin-labeled cyclophilin 18 assessed as reduction in [33P] phosphatase activity of calcineurin by protease coupled assay
Target sequence in this assay (P62937 whole entry): as above

[4] = molecular target: T1, Peptidyl-prolyl cis-trans isomerase A; details: 200 nM
Target sequence in this assay (P62937 whole entry, looked up): as the sequence (P62937 whole entry) above

[5] = molecular target: T1, Peptidyl-prolyl cis-trans isomerase A; assay: Binding affinity to cyclophilin 18 assessed as reduction in calcineurin activity by protease coupled assay
How it was run: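 Cyp18 PPIase activity measured by a chymotrypsin-coupled protease assay with Suc-Ala-Phe-Pro-Phe-NH-Np as substrate at 7 °C. Cyp18 was 2.5 nM. Compound was tested non-irradiated, irradiated at 740 nm for 45 min, or irradiated and then kept dark overnight, with DMSO as control. Data are means ± s.d.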
Target sequence in this assay (P62937 whole entry): as above

[6] = molecular target: T1, Peptidyl-prolyl cis-trans isomerase A; assay: Binding affinity to cyclophilin 18 assessed as reduction in [33P]phosphatase activity of calcineurin by protease coupled assay
How it was run: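 Calcineurin phosphatase activity measured at 30 °C with 33P-labeled phosphocasein. CaN was 3.5 nM, with Cyp18 at the desired concentrations and 10 µM compound, either irradiated at 740 nm for 45 min or non-irradiated, with or without streptavidin. The inhibitor concentration refers to the Cyp18–compound complex. Data are means ± s.d.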
Target sequence in this assay (P62937 whole entry): as above

[7] = molecular target: T1, Peptidyl-prolyl cis-trans isomerase A; details: Blood, 50 to 200 nM
Target sequence in this assay (P62937 whole entry, looked up): as the sequence (P62937 whole entry) above

[8] = molecular target: T1, Peptidyl-prolyl cis-trans isomerase A; details: Blood, 50 to 200 nM; remark: listed apart in the source
Target sequence in this assay (P62937 whole entry, looked up): as the sequence (P62937 whole entry) above

[9] = molecular target: T1, Peptidyl-prolyl cis-trans isomerase A; details: 10 uM
Target sequence in this assay (P62937 whole entry, looked up): as the sequence (P62937 whole entry) above

[10] = molecular target: T1, Peptidyl-prolyl cis-trans isomerase A; details: Blood, Lysate, 50 to 200 nM
Target sequence in this assay (P62937 whole entry, looked up): as the sequence (P62937 whole entry) above

[11] = molecular target: T2, Protein phosphatase 3 catalytic subunit alpha (Homo sapiens, UniProt Q08209); assay: Inhibition of calcineurin-mediated NFAT activation in human Jurkat cells measured after 45 min of irradiation with 740 nm light by luciferase reporter gene assay; type: cell-based
[12] = molecular target: T2, Protein phosphatase 3 catalytic subunit alpha; assay: Inhibition of calcineurin-mediated NFAT activation in human Jurkat cells by luciferase reporter gene assay; type: cell-based
How it was run: (§1)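 Cells were pretreated with non-irradiated compound, then either kept dark or irradiated at 740 nm for 1 h before PMA/ionomycin stimulation. Luciferase was read in lysed cells. Data are means ± s.d.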

PBMC [13] = assay: Immunosuppressive activity in streptavidin-stimulated human PBMC assessed as decrease in PMA/ionomycin-induced IL-2 production measured at 4 hrs interval by flow cytometry; type: functional, cell-based
PBMC [14] = assay: Immunosuppressive activity in human PBMC assessed as decrease in PMA/ionomycin-induced IL-2 production measured at 4 hrs interval by flow cytometry; type: functional, cell-based
PBMC [15] = assay: Immunosuppressive activity in streptavidin-stimulated human PBMC assessed as decrease in PMA/ionomycin-induced IL-2 production measured at 4 hrs interval post irradiation of 45 mins with 740 nm light by flow cytometry; type: functional, cell-based
[16] = molecular target: T2, Protein phosphatase 3 catalytic subunit alpha; assay: Inhibition of calcineurin-mediated streptavidin-coupled NFAT activation in human Jurkat cells measured after 45 min of irradiation with 740 nm light by luciferase reporter gene assay; type: cell-based
[17] = molecular target: T2, Protein phosphatase 3 catalytic subunit alpha; assay: Inhibition of calcineurin-mediated streptavidin-coupled NFAT activation in human Jurkat cells by luciferase reporter gene assay; type: cell-based; how it was run: as §1
PBMC [18] = assay: Immunosuppressive activity in human PBMC assessed as decrease in PMA/ionomycin-induced IL-2 production measured at 4 hrs interval post irradiation of 45 mins with 740 nm light by flow cytometry; type: functional, cell-based

C/C=C/C[C@@H](C)[C@@H](O)[C@H]1C(=O)N[C@@H](CC)C(=O)N(C)CC(=O)N(C)[C@@H](CC(C)C)C(=O)N[C@@H](C(C)C)C(=O)N(C)[C@@H](CC(C)C)C(=O)N[C@@H](C)C(=O)N[C@H](COCC(=O)Nc2ccc(/N=N\c3ccccc3)cc2)C(=O)N(C)[C@@H](CC(C)C)C(=O)N(C)[C@@H](CC(C)C)C(=O)N(C)[C@@H](C(C)C)C(=O)N1C
IC50 [1]: 2.79 nM
IC50 [2]: 147 nM

C/C=C/C[C@@H](C)[C@@H](O)[C@H]1C(=O)N[C@@H](CC)C(=O)N(C)CC(=O)N(C)[C@@H](CC(C)C)C(=O)N[C@@H](C(C)C)C(=O)N(C)[C@@H](CC(C)C)C(=O)N[C@@H](C)C(=O)N[C@H](COCC(=O)Nc2ccc(/N=N/c3ccccc3)cc2)C(=O)N(C)[C@@H](CC(C)C)C(=O)N(C)[C@@H](CC(C)C)C(=O)N(C)[C@@H](C(C)C)C(=O)N1C
IC50 [1]: 4.75 nM
IC50 [3]: 227 nM

C/C=C/C[C@@H](C)[C@@H](O)[C@H]1C(=O)N[C@@H](CC)C(=O)N(C)CC(=O)N(C)[C@@H](CC(C)C)C(=O)N[C@@H](C(C)C)C(=O)N(C)[C@@H](CC(C)C)C(=O)N[C@@H](C)C(=O)N[C@H](COCC(=O)Nc2ccc(/N=N\c3ccc(NC(=O)COC[C@H]4NC(=O)[C@H](C)NC(=O)[C@H](CC(C)C)N(C)C(=O)[C@H](C(C)C)NC(=O)[C@H](CC(C)C)N(C)C(=O)CN(C)C(=O)[C@H](CC)NC(=O)[C@H]([C@H](O)[C@H](C)C/C=C/C)N(C)C(=O)[C@H](C(C)C)N(C)C(=O)[C@H](CC(C)C)N(C)C(=O)[C@H](CC(C)C)N(C)C4=O)cc3)cc2)C(=O)N(C)[C@@H](CC(C)C)C(=O)N(C)[C@@H](CC(C)C)C(=O)N(C)[C@@H](C(C)C)C(=O)N1C
IC50 [1]: 30 nM
inhibition [4]: Active
IC50 [5]: 266 nM

C/C=C/C[C@@H](C)[C@@H](O)[C@H]1C(=O)N[C@@H](CC)C(=O)N(C)CC(=O)N(C)[C@@H](CC(C)C)C(=O)N[C@@H](C(C)C)C(=O)N(C)[C@@H](CC(C)C)C(=O)N[C@@H](C)C(=O)N[C@H](COCC(=O)Nc2ccc(/N=N\c3ccc(NC(=O)CCCC[C@@H]4SC[C@@H]5NC(=O)N[C@@H]54)cc3)cc2)C(=O)N(C)[C@@H](CC(C)C)C(=O)N(C)[C@@H](CC(C)C)C(=O)N(C)[C@@H](C(C)C)C(=O)N1C
IC50 [6]: 950 nM
inhibition [7]: Active
inhibition [8]: Active

C/C=C/C[C@@H](C)[C@@H](O)[C@H]1C(=O)N[C@@H](CC)C(=O)N(C)CC(=O)N(C)[C@@H](CC(C)C)C(=O)N[C@@H](C(C)C)C(=O)N(C)[C@@H](CC(C)C)C(=O)N[C@@H](C)C(=O)N[C@H](COCC(=O)Nc2ccc(/N=N/c3ccc(NC(=O)CCCC[C@@H]4SC[C@@H]5NC(=O)N[C@@H]54)cc3)cc2)C(=O)N(C)[C@@H](CC(C)C)C(=O)N(C)[C@@H](CC(C)C)C(=O)N(C)[C@@H](C(C)C)C(=O)N1C
inhibition [7]: Active
inhibition [8]: Active
inhibition [9]: 30%
inhibition [10]: Active

C/C=C/C[C@@H](C)[C@@H](O)[C@H]1C(=O)N[C@@H](CC)C(=O)N(C)CC(=O)N(C)[C@@H](CC(C)C)C(=O)N[C@@H](C(C)C)C(=O)N(C)[C@@H](CC(C)C)C(=O)N[C@@H](C)C(=O)N[C@H](COCC(=O)Nc2ccc(N=Nc3ccccc3)cc2)C(=O)N(C)[C@@H](CC(C)C)C(=O)N(C)[C@@H](CC(C)C)C(=O)N(C)[C@@H](C(C)C)C(=O)N1C
IC50 [11]: 49 nM
IC50 [12]: 75 nM

C/C=C/C[C@@H](C)[C@@H](O)[C@H]1C(=O)N[C@@H](CC)C(=O)N(C)CC(=O)N(C)[C@@H](CC(C)C)C(=O)N[C@@H](C(C)C)C(=O)N(C)[C@@H](CC(C)C)C(=O)N[C@@H](C)C(=O)N[C@H](COCC(=O)Nc2ccc(N=Nc3ccc(NC(=O)CCCC[C@@H]4SC[C@@H]5NC(=O)N[C@@H]54)cc3)cc2)C(=O)N(C)[C@@H](CC(C)C)C(=O)N(C)[C@@H](CC(C)C)C(=O)N(C)[C@@H](C(C)C)C(=O)N1C
Activity (PBMC [13]): inactive
Activity (PBMC [14]): Active
Activity (PBMC [15]): Active
IC50 [16]: 1400 nM
IC50 [17]: 16.4 µM
Activity (PBMC [18]): Active
IC50 [11]: 89 nM
IC50 [12]: 135 nM

C/C=C/C[C@@H](C)[C@@H](O)[C@H]1C(=O)N[C@@H](CC)C(=O)N(C)CC(=O)N(C)[C@@H](CC(C)C)C(=O)N[C@@H](C(C)C)C(=O)N(C)[C@@H](CC(C)C)C(=O)N[C@@H](C)C(=O)N[C@H](COCC(=O)Nc2ccc(/N=N/c3ccc(NC(=O)COC[C@H]4NC(=O)[C@H](C)NC(=O)[C@H](CC(C)C)N(C)C(=O)[C@H](C(C)C)NC(=O)[C@H](CC(C)C)N(C)C(=O)CN(C)C(=O)[C@H](CC)NC(=O)[C@H]([C@H](O)[C@H](C)C/C=C/C)N(C)C(=O)[C@H](C(C)C)N(C)C(=O)[C@H](CC(C)C)N(C)C(=O)[C@H](CC(C)C)N(C)C4=O)cc3)cc2)C(=O)N(C)[C@@H](CC(C)C)C(=O)N(C)[C@@H](CC(C)C)C(=O)N(C)[C@@H](C(C)C)C(=O)N1C
IC50 [1]: 206 nM
IC50 [5]: 487 nM
IC50 [11]: 140 nM
IC50 [12]: 358 nM
inhibition [9]: 30%
